KCNQ1 pot – potentiators or activators of KCNQ1 channel, primary screen, cell-based, thallium flux, high-throughput; Potassium voltage-gated channel subfamily KQT member 1 (Homo sapiens), P51787; 0.35% of 310,000 active; CHO-K1 KCNQ1, thallium flux FluxOR fluorescence; hits give high values; AID 2648, 2010; B-score at 10 µM;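 active = fluorescence ratio B-score, a plate-corrected score, at least three library SD, with initial intensity B-score within 5 SD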
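Material: CHO-K1 cells stably expressing KCNQ1. Medium: assay buffer for compound exposure, DMSO matched across wells. Reagent: K+/Tl+ depolarizing stimulus. Compound dosing: single-concentration screen. Times: 37 °C overnight plating, 90-min dark dye load, 20-min compound pretreatment. Technique: FluxOR Tl+ flux fluorescence.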
Kir21 inh – inhibitors of mouse Kir2.1 inward-rectifier potassium channel; HEK293-Kir2.1, FluxOR thallium flux fluorescence; hits give low values; B-score at 10 µM; Inward rectifier potassium channel 2 (Mus musculus), P35561; 0.85% of 310,000 active; AID 1672, 2009;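 active = fluorescence ratio B-score at or below minus 3 SD of library scores, with starting-brightness B-score within 2 SD, cut at about -4.2 in these data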;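 also: channel flux triggered by added potassium and thallium sulfate stimulus; B-score of peak minus minimum fluorescence over baseline after thallium stimulus; more negative B-score means stronger Kir2.1 block with less thallium influx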
hERG rescue – hERG rescue from dofetilide block, primary screen, cell-based, CHO-hERG, FluxOR thallium flux, dofetilide IC70 | AID 1511, 2009 | Voltage-gated inwardly rectifying potassium channel KCNH2 (Homo sapiens), Q12809 | dofetilide IC70 present | activation (rescue from dofetilide block), less the hit threshold, % at 10 µM | 0.51% of 310,000 active;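 active = activation above the mean of controls blocked by dofetilide plus 5 SD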;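 also: thallium influx through hERG after potassium depolarization seen as dye fluorescence rise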
KCNQ1 inh – inhibitors of human KCNQ1 channel, primary screen, cell-based, thallium flux, high-throughput; B-score at 10 µM; CHO-K1 KCNQ1, FluxOR thallium flux fluorescence; hits give high values; 1.3% of 310,000 active; Potassium voltage-gated channel subfamily KQT member 1 (Homo sapiens), P51787;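 active = compounds whose thallium flux B-score, printed positive for inhibition, exceeds three library SD while starting fluorescence stays within three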;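 also: channel opened by potassium depolarization with thallium stimulus after 20 min compound exposure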
KCNK3 block – human KCNK3 channel inhibitors, primary screen, CHO cells, FluxOR thallium flux, B-score. FluxOR fluorescence; hits give low values. AID 602410, 2012. B-score at 10 µM. 0.84% of 340,000 active. Potassium channel subfamily K member 3 (Homo sapiens), O14649;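 active = B-score under library mean minus 4 SD, starting fluorescence ratio at most library mean plus 5 SD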;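 also: more negative B-score means stronger inhibition of thallium flux through KCNK3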
KCNK9 block – KCNK9 potassium channel inhibitors, primary screen, HEK293 cells, thallium flux; FluxOR thallium flux fluorescence; hits give low values; 1.2% of 310,000 active; AID 488922, 2010; B-score at 10 µM;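 active = ratio B-score over 3 SD below the library mean, with starting fluorescence within 5 SD of its mean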;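 also: negative B-score means less thallium flux so channel inhibition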
Target sequence (Q9NPC2 whole entry, looked up): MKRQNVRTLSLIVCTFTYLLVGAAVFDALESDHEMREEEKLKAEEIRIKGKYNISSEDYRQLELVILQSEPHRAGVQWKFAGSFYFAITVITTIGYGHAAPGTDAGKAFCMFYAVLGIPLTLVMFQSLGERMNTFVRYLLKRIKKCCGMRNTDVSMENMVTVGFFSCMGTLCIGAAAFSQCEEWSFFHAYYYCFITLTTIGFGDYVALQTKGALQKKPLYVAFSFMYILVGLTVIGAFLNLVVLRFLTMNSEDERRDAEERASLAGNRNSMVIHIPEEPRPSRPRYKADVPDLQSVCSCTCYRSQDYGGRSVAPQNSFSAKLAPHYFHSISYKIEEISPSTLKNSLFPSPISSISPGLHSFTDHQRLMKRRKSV
KCNK9 inh conf – KCNK9 potassium channel inhibitors, confirmation, HEK293 cells, thallium flux, duplicate; shares compounds with KCNK9 block; FluxOR thallium flux fluorescence; inhibition, % at 10 µM; 43% of 4,900 active;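 active = thallium signal inhibited by more than 5 SD of the compound-free buffer control wells, on both duplicate plates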;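 also: 0% = assay buffer control wells without compound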
Kir2-1 spec – mouse Kir2.1 channel inhibition, confirmation, selectivity assay for KCNK9 modulator project, cell-based, HEK293, thallium flux | shares compounds with KCNK9 block | 4% of 4,900 active | inhibition, % at 10 µM | Kir2.1 cells, FluxOR thallium flux fluorescence;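 active = thallium signal drop more than 5 SD beyond the mean of the no-compound control wells, seen in both duplicate plates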;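 also: signal is fluorescence rise after thallium addition divided by baseline fluorescence; plate controls were assay buffer only for no effect and full block by chlorpromazine control for full effect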
HEK293 Tl ctr – thallium flux in non-induced HEK293 cells, confirmation, counter-screen for KCNK9 inhibitor project, cell-based, second counter screen, non-induced KCNK9-HEK293; shares compounds with KCNK9 block; FluxOR thallium flux; inhibition, % at 10 µM; 40% of 4,900 active; AID 492997, 2010;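 active = thallium signal drop beyond 5 SD of the untreated control mean, on both duplicate plates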;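 also: plate controls were buffer only IC0 wells for no effect and SID17386958 at its maximal inhibitory level for full effect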
* = called active by the depositor; i = inactive; / = no result given. Rows were chosen to be rich in hits. Some 3.7% of all compounds tested hit in one or more screens of this group.

SMILES	KCNQ1 pot	Kir21 inh	hERG rescue	KCNQ1 inh	KCNK3 block	KCNK9 block	KCNK9 inh conf	Kir2-1 spec	HEK293 Tl ctr
CCCCn1c(NS(=O)(=O)c2ccc(C)cc2)c(S(=O)(=O)c2ccccc2)c2nc3ccccc3nc21	9*	-1.66	-8.8	i	i	i	i	i	i
COc1cccc(N2CCN(C(=O)CCSCc3ccccc3F)CC2)c1	i	1.1	-21.3	i	i	i	i	i	i
O=C(Nc1nncs1)c1cc(S(=O)(=O)N2CCOCC2)ccc1Cl	i	2.09	-8.6	i	i	i	/	/	/
Cc1ccccc1Nc1ncnc2c1cnn2-c1ccccc1	i	-0.67	-11.4	i	i	-9.46*	i	i	i
O=C(Cc1ccc(Cl)cc1)NNC(=S)NC(=O)c1cccs1	i	1.19	-11.3	i	i	i	/	/	/
CCOc1ccccc1NC(=O)C1C2CCC3C(CCC21)C3(Cl)Cl (centres undefined)	i	-0.87	-7.3	i	i	i	i	i	31.5%*
CCCNS(=O)(=O)c1cccc(C(=O)NNC(=O)c2cc(C)oc2C)c1	i	-1.02	-10.4	i	i	i	/	/	/
O=[N+]([O-])c1ccc(Sc2ncccn2)c([N+](=O)[O-])c1	i	-1.08	-8.7	i	i	i	/	/	/
O=C(C(Cl)Cl)N1c2ccccc2OCC1c1ccccc1 (centres undefined)	i	-2.72	-9.9	i	i	i	/	/	/
O=C(O)c1ccccc1-c1ccccc1C(=O)Nc1ccc(-c2nc3cc(Cl)ccc3o2)cc1	i	-0.03	-16.8	i	i	i	i	i	i
N#C/C(C(=O)Nc1ccc(Cl)cc1)=C(/S)Nc1ccccc1	i	-0.55	-2.6	i	i	i	i	i	i
COc1ccc(C2c3[nH]c4ccccc4c3CCN2Cc2ccoc2)c(F)c1 (centres undefined)	i	-0.41	-33.1	i	i	i	i	i	i
CCC(=O)Nc1cccc(NC(=O)c2ccc(C)c([N+](=O)[O-])c2)c1	i	-1.25	-21.8	i	i	i	/	/	/
Cc1onc(-c2ccccc2)c1CNS(=O)(=O)c1ccc(F)cc1F	i	-3.99	-10.9	i	i	i	/	/	/
COc1ccccc1C(=O)NCCSCc1c(F)cccc1Cl	i	-1.27	-10.9	i	i	i	/	/	/
Fc1ccc(Sc2nc(-c3ccccc3)nnc2C(F)(F)F)cc1	i	0.78	-6.8	i	i	i	i	i	i
O=c1c2ccccc2nc(/C=C/c2cccnc2)n1CCc1ccccc1	i	-0.72	-13.0	i	i	-9.34*	i	i	27.0%*
CCC(=O)N=c1sc2c(OC)ccc(OC)c2n1C	i	1.13	-11.4	i	i	i	/	/	/
Cc1ccc(NC(=O)CSc2nc(N)cc(=O)[nH]2)cc1S(=O)(=O)N1CCCCC1	/	/	/	/	i	/	/	/	/
CC(C)OCCCn1c(=NC(=O)c2cccs2)c(C#N)cc2c(=O)n3ccccc3nc21	i	0.15	-11.3	i	i	-8.51*	25.5%*	i	33.0%*
